# Where a SMILES comes first, the peptide text is derived from it. [ ]: non-standard residue; d: D form. The star is where a group is joined. NHCH2CH2OH = OCCN*; For = O=C*
# Key:
# [1] = test system: P. falciparum ScDHOD-D10attB; experiment: SYBR Green proliferation assay, transgenic ScDHOD-D10attB line; type: cell-based, Plasmodium falciparum
# How it was run: (§1)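 Blood-stage P. falciparum D10attB parental line and ScDHOD-D10attB transgenic line (single integrated copy of yeast DHOD gene) were tested in the SYBR Green proliferation assay. IC50 values are means ± SD of three independent experiments, each in duplicate. The shift compares the transgenic IC50 with the parental IC50.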
# [2] = test system: P. falciparum ATQ-R lines (cytochrome b mutants); experiment: SYBR Green proliferation assay, atovaquone-resistant; type: cell-based, Plasmodium falciparum
# [3] = test system: Murine pro-B cell line Ba/F3; experiment: Cytotoxicity, Ba/F3 cells; type: cell-based; settings: read-out: mammalian cell line CC50; Ba/F3; CellTiter Glo reagent
# P. falciparum 3D7 strain = experiment: SYBR Green parasite proliferation assay, 3D7; type: cell-based, Plasmodium falciparum; settings: CC50 Ba/F3 / IC50 P. falciparum 3D7
# [4] = Cytotoxicity, Ba/F3 cells; type: cell-based, murine; settings: mouse
# [5] = chickens, iv; cited from earlier work
# [6] = test system: P. yoelii (17XNL strain) sporozoites; experiment: Prophylaxis activity test in sporozoite-infected mice; type: in vivo, ICR female mouse; settings: single oral dose with 50,000 sporozoites i.v.
# How it was run: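 ICR female mice (7 weeks, 26–36 g) received 50,000 P. yoelii 17XNL sporozoites via the tail vein. Immediately afterwards they were given a single oral gavage dose of test compound at 50 mg kg–1 in corn oil (5 mice). Parasitemia was checked daily by Giemsa-stained tail-snip blood microscopy. Prepatent period = first day parasitemia was seen. Mice were euthanized above 20% parasitemia.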
# P. falciparum DEC-R line = experiment: SYBR Green proliferation assay, decoquinate-resistant; type: cell-based, Plasmodium falciparum; settings: loss of potency against decoquinate-resistant clone
# P. falciparum D10attB = experiment: SYBR Green proliferation assay, parental D10attB line; type: cell-based; settings: Plasmodium falciparum, read-out: IC50 values, D10attB
# How it was run: as §1
# [7] = test system: P. yoelii sporozoites in HepG2-A16-CD81EGFP cells; type: cell-based, Plasmodium yoelii
# [8] = target: T1, P. yoelii cytochrome c reductase (Plasmodium yoelii, UniProt Q7PDA7); experiment: Ubiquinol-cytochrome c oxidoreductase; type: biochemical
# T1 sequence (Q7PDA7 1-376): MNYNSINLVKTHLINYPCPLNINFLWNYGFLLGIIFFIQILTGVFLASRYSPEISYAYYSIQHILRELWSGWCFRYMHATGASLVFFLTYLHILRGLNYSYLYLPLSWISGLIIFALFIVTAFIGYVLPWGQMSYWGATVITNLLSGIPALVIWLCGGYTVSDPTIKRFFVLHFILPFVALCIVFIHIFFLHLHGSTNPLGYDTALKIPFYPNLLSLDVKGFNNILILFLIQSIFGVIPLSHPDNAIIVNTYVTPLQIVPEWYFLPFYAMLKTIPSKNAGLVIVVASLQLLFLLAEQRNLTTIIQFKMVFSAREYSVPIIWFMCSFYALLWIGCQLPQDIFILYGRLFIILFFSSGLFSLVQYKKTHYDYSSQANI
# T1 sequence (V7P9V8 31-357 partner): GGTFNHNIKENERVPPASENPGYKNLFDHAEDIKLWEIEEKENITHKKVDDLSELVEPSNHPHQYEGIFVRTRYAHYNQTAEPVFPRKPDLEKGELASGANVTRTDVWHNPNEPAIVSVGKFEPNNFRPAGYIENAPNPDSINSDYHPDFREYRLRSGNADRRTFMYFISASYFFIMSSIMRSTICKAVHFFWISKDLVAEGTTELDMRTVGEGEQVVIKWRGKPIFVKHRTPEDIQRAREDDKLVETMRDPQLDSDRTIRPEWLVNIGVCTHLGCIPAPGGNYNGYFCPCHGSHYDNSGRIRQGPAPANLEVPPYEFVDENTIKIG
# T1 sequence (Q7RJI2 1-394 partner): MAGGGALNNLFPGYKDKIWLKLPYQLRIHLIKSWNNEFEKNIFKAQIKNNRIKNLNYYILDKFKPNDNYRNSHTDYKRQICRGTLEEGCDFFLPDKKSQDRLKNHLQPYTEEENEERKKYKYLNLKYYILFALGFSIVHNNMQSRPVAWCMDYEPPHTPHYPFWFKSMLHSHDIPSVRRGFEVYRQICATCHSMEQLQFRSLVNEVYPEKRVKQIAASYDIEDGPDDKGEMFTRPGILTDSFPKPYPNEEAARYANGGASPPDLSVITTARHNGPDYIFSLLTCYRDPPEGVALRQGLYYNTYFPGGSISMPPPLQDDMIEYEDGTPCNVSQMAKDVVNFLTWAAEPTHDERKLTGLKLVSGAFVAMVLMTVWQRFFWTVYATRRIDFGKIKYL
smiles,measurement,setting,value
COc1ccc(C[C@H]2NC[C@H](O)[C@H]2OC(C)=O)cc1 [Anisomycin],"shift in IC50, ScDHOD-D10attB vs parental line",[1]; transgenic parasites expressing yeast dihydroorotate dehydrogenase,no shift
same,shift of IC50 across ATQ-R lines (control compounds),[2]; ATQ-R lines vs parental 3D7,nearly invariable
COC[C@H]1C(=O)NCC(=O)N2NCCC[C@H]2C(=O)N(O)[C@H](C)C(=O)O[C@@H](C(C)C)[C@H](NC(=O)[C@](C)(O)[C@]2(O)CC[C@@H](CC(C)C)[C@H](C)O2)C(=O)N2NCCC[C@@H]2C(=O)N1O [Aurantimycin A],CC50,[3],45 nM
same,therapeutic index CC50/IC50,P. falciparum 3D7 strain,0.5
COc1ccc2cc3[n+](cc2c1OC)CCc1cc2c(cc1-3)OCO2 [Berberine],CC50 at 3 days,[4]; Ba/F3 cells,320 nM
same,therapeutic index CC50/IC50,P. falciparum 3D7 strain,0.6
C[C@@H]1C[C@H](C)C[C@H](C)[C@@H](O)CC(=O)O[C@H]([C@@H]2CCC[C@H]2C(=O)O)C/C=C/C=C(/C#N)[C@H](O)[C@@H](C)C1 [Borrelidin],CC50 at 3 days,[4]; Ba/F3 cells,959 nM
same,therapeutic index CC50/IC50,P. falciparum 3D7 strain,11.6
CCOC(=O)c1cnc2cc(OCC3CC3)c(OCC3CC3)cc2c1O [Ciproquinate],CC50 at 3 days,[4]; Ba/F3 cells,> 1250 nM
same,therapeutic index CC50/IC50,P. falciparum 3D7 strain,>156
CCCCCCC[N+](CC)(CC)CCCCc1ccc(Cl)cc1 [Clofilium],CC50 at 3 days,[4]; Ba/F3 cells,> 1250 nM
same,therapeutic index CC50/IC50,P. falciparum 3D7 strain,>2.4
CCCCCCCCCCOc1cc2c(O)c(C(=O)OCC)cnc2cc1OCC [Decoquinate],t1/2,[5],9 to 22 h
same,IC50,"[1]; Plasmodium falciparum, read-out: IC50 values, ScDHOD-D10attB",> 1000 nM
same,prepatent period (day at which parasitemia was first observed),[6],8 days
same,CC50 at 3 days,[4]; Ba/F3 cells,> 12500 nM
same,"fold change in IC50, DEC-R clone vs parental 3D7",P. falciparum DEC-R line,90 fold
same,IC50,P. falciparum D10attB,5.3 ± 1.24 nM
same,therapeutic index CC50/IC50,P. falciparum 3D7 strain,">2,500"
same,therapeutic index CC50/IC50,P. falciparum 3D7 strain; listed as decoquinate,"> 2,500"
same,fold increase in liver stage activity over atovaquone,[7],10 fold
same,IC50,"[7]; Plasmodium yoelii, in Homo sapiens, read-out: IC50, liver stage",0.177 nM
same,"loss of potency, F267V mutant",[2]; ATQ-R line vs parental 3D7,2 fold
same,"loss of potency, residue 144 mutant",[2]; ATQ-R line vs parental 3D7,no effect
same,"loss of potency, triple mutant (M133I/V140T/L181V)",[2]; ATQ-R line vs parental 3D7,5 fold
same,"loss of potency, residue 133 mutants (M133I, M133V)",[2]; ATQ-R lines vs parental 3D7,did not alter
same,IC50,[8],97 nM
CCC(Cc1cnc2nc(N)nc(N)c2n1)c1ccc(C(=O)N[C@@H](CCC(=O)O)C(=O)O)cc1 (stereo partly shown) [Edatrexate],CC50 at 3 days,[4]; Ba/F3 cells,5 nM
same,therapeutic index CC50/IC50,P. falciparum 3D7 strain,0.1
CN(C)c1ccc(C(=C2C=CC(=[N+](C)C)C=C2)c2ccc(N(C)C)cc2)cc1 [Gentian violet],CC50 at 3 days,[4]; Ba/F3 cells,> 1250 nM
same,therapeutic index CC50/IC50,P. falciparum 3D7 strain,>4
CC(C)C[C@@H](NC(=O)[C@H](C)NC(=O)CNC(=O)[C@@H](NC=O)C(C)C)C(=O)N[C@@H](C)C(=O)N[C@@H](C(=O)N[C@H](C(=O)N[C@@H](C(=O)N[C@@H](Cc1c[nH]c2ccccc12)C(=O)N[C@H](CC(C)C)C(=O)N[C@@H](Cc1c[nH]c2ccccc12)C(=O)N[C@H](CC(C)C)C(=O)N[C@@H](Cc1c[nH]c2ccccc12)C(=O)N[C@H](CC(C)C)C(=O)N[C@@H](Cc1c[nH]c2ccccc12)C(=O)NCCO)C(C)C)C(C)C)C(C)C [Gramicidin A] (For-VGA[dL]A[dV]V[dV]W[dL]W[dL]W[dL]W-NHCH2CH2OH),CC50 at 3 days,[4]; Ba/F3 cells (murine pro-B cell line),110 nM
"O[Si](CCCN1CCCCC1)(c1ccccc1)C1CCCCC1 (stereo not shown) [HHSiD, Hexahydro-sila-difenidol]",CC50,[3],> 1250 nM
same,therapeutic index CC50/IC50,P. falciparum 3D7 strain,>16.4
